{"data": "Measurements gathered from unrelated publications", "target": "MAP kinase-activated protein kinase 2 (MAPKAPK2, Homo sapiens, UniProt P49137)"}
{"Compound": "N[C@H]1CCN(c2nccc(-c3cnn4ncccc34)n2)C1", "assay": "binding", "conditions": "1 µM", "remaining binding [%]": 39}
{"Compound": "COCCOc1nc(-c2ccc(Cl)nc2)nc2c1CN(C(=O)c1ncn3ccccc13)CC2", "assay": "cell-free assay, competition with immobilised ligand", "conditions": "0.1 µM", "remaining binding [%]": 73}
{"Compound": "CN(c1nccc(-c2cnn3ncccc23)n1)C1CC1", "assay": "binding", "conditions": "1 µM", "remaining binding [%]": 83}
{"Compound": "O=C(c1ccc(Nc2ncc(Cl)c(-c3ccc(Cl)s3)n2)cc1)N1CCC(N2CCCC2)CC1", "assay": "binding, competition with immobilised ligand", "conditions": "1 µM", "remaining binding [%]": 100}
{"Compound": "CN(CCCC(F)(F)F)c1nccc(-c2cnn3ncccc23)n1", "assay": "binding", "conditions": "1 µM", "remaining binding [%]": 100}
{"Compound": "CNCc1ccccc1-c1csc([C@H](C)Nc2nc(C)nc3cc(OC)c(OC)cc23)c1", "assay": "cell-free assay, competition with immobilised ligand", "conditions": "1 µM", "remaining binding [%]": 80}
{"Compound": "CN(C)c1nccc(-c2cnc3ncccn23)n1", "assay": "binding", "conditions": "1 µM", "remaining binding [%]": 84}
{"Compound": "CC(C)(C)c1ccc(-c2nc(CBr)nn2-c2cccc(O)c2)cc1", "assay": "cell-free assay, competition with immobilised ligand", "conditions": "10 µM", "remaining binding [%]": 100}
{"Compound": "Cc1cnc(Nc2ccc(C(=O)N3CCC(N4CCCC4)CC3)cc2)nc1-c1cc2ccccc2s1", "assay": "binding, competition with immobilised ligand", "conditions": "1 µM", "remaining binding [%]": 100}
{"Compound": "C[C@@H]1CN(c2ccc3ncc(-c4ccc5[nH]nc(C6CC6)c5c4)n3n2)C[C@H](C)O1", "assay": "binding, competition with immobilised ligand", "conditions": "50 nM", "remaining binding [%]": 62}
{"Compound": "COc1ccc2c(O[C@@H]3C[C@H]4C(=O)N[C@]5(C(=O)O)CC5/C=C\\CCCCC[C@H](NC(=O)OC5CCCC5)C(=O)N4C3)cc(-c3csc(NC(=O)C(C)C)n3)nc2c1C (some centres unmarked)", "assay": "cell-free assay, competition with immobilised ligand", "conditions": "1 µM", "remaining binding [%]": 60}
{"Compound": "CN(C)c1nccc(-c2cnn3ncccc23)n1", "assay": "binding", "conditions": "1 µM", "remaining binding [%]": 100}
{"Compound": "Cc1c[nH]c2nccc(Oc3c(F)cc(Nc4cc(Cl)nc(N)n4)cc3F)c12", "assay": "cell-free assay, competition with immobilised ligand", "conditions": "0.1 µM", "remaining binding [%]": 100}
{"Compound": "c1cncc(-c2cccc(Nc3nccc(NC4CCCCC4)n3)c2)c1", "assay": "binding, competition with immobilised ligand", "conditions": "10 µM", "remaining binding [%]": 100}
{"Compound": "COc1cnc(Nc2cccc(S(N)(=O)=O)c2)nc1N1CCN(c2ccccc2)CC1", "assay": "binding, competition with immobilised ligand", "conditions": "1 µM", "remaining binding [%]": 100}
{"Compound": "c1cnn2ncc(-c3ccnc(N4CCC45COC5)n3)c2c1", "assay": "binding", "conditions": "1 µM", "remaining binding [%]": 100}
{"Compound": "O=C(NS(=O)(=O)c1ccc(NCC2CCOCC2)c([N+](=O)[O-])c1)c1ccc(N2CCN(Cc3ccc(C(F)(F)F)cc3-c3ccc(Cl)cc3)CC2)cc1Oc1cnc2[nH]ccc2c1", "assay": "cell-free assay, competition with immobilised ligand", "conditions": "1 µM", "remaining binding [%]": 81}
{"Compound": "O=C(c1ccc(Nc2ncc(Cl)c(-c3cc4ccccc4s3)n2)cc1)N1CCC(N2CCCC2)CC1", "assay": "binding, competition with immobilised ligand", "conditions": "1 µM", "remaining binding [%]": 100}
{"Compound": "O=C(O)c1cc(-c2ccc(C3CCNCC3)cc2)c2ccc(-c3ccc(C(F)(F)F)cc3)cc2c1", "assay": "cell-free assay, competition with immobilised ligand", "conditions": "1 µM", "remaining binding [%]": 51}
{"Compound": "CNC(=O)[C@@H]1CC[C@@H](n2c(-c3ccc4cnccc4c3)nc3ccc(C(=O)NCc4cccc(C(N)=O)c4)cc32)C1", "assay": "binding, competition with immobilised ligand", "conditions": "1 µM", "remaining binding [%]": 98}
{"Compound": "O=C(NCC1CCOCC1)c1n[nH]cc1NC(=O)c1c(F)cccc1F", "assay": "binding, competition with immobilised ligand", "conditions": "1 µM", "remaining binding [%]": 66}
{"Compound": "CNC(=O)Nc1ccc2c(c1)[C@@]1(CC2)OC(=O)N(CC(=O)N(Cc2ccc(F)cc2)[C@@H](C)C(F)(F)F)C1=O", "assay": "cell-free assay, competition with immobilised ligand", "conditions": "1 µM", "remaining binding [%]": 100}
{"Compound": "COc1ncc2cc3ccccc3nc2c1C#N", "assay": "cell-free assay, competition with immobilised ligand", "conditions": "5 µM", "remaining binding [%]": 100}
